In one series the test system is Notch signaling. Put plainly: Western blot of cleaved NOTCH1 and HES1 during hIEC differentiation. It is filed as cell-based, human. To be noted: single treatment with VPA, 1 mM (Fig. 1F).
The next series has as its system β-catenin. The series can be described thus: Western blot of β-catenin during hIEC differentiation. It is filed as cell-based, human. Particulars: differentiation of hIEC progenitors, 2 μM Wnt-C59 (Fig. 1F). The method in brief:
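hIEC progenitors are kept on 1% Matrigel in DMEM/F12 with EGF, R-spondin1 and insulin. They are seeded at 1.34 × 10^5 cells/cm2 on 1% Matrigel-coated Transwell inserts with 10 μM Y-27632 until near confluence. They are then switched to DMEM/F12 with EGF (100 ng/ml), 2 μM Wnt-C59, 1 mM VPA, 2% FBS, 2% B27, 1% N2, 2 mM l-glutamine, 1% NEAA and 15 mM Hepes.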

Series [1] is described as follows: Apical-to-basolateral permeability. To be noted: human.
The nature of series [2]: Apical-to-basolateral permeability. To be noted: human, Caco-2.
In another series the test system is hIECs. The series can be described thus: qPCR of intestinal marker genes in compound-treated hIECs. It is filed as cell-based, human. To be noted: compound-treated hIECs in 2D culture (Fig. 1C).

Bounds are passed on as bounds.

`CCCC(CCC)C(=O)O` [VPA, valproic acid]: the “Notch signaling (cleaved NOTCH1 and HES1)” value with Notch signaling was “notable enhancement”.

`Cc1cc(-c2ccc(CC(=O)Nc3ccc(-c4cccnc4)cc3)cc2)ccn1` [WNT C-59]: the “Expression of β-catenin” value with β-catenin is on record as “specifically inhibited”.

As for `O=C(O)Cc1ccccc1Nc1c(Cl)cccc1Cl` [diclofenac], the apparent permeability from apical to basolateral (Papp A→B) at 2 h in series [1] was 12.5 ± 2.65 ×10⁻⁶ cm/s; in series [2], 36.4 ± 1.13 ×10⁻⁶ cm/s.

As to `CC[C@H]1OC(=O)[C@H](C)[C@@H](O[C@H]2C[C@@](C)(OC)[C@@H](O)[C@H](C)O2)[C@H](C)[C@@H](O[C@@H]2O[C@H](C)C[C@H](N(C)C)[C@H]2O)[C@](C)(O)C[C@@H](C)C(=O)[C@H](C)[C@@H](O)[C@]1(C)O` [erythromycin], the Papp A→B at 2 h in series [1] is 4.95 ± 0.14 ×10⁻⁶ cm/s; in series [2], less than 0.3 ×10⁻⁶ cm/s.

On to `COCCc1ccc(OCC(O)CNC(C)C)cc1` (centres unmarked) [metoprolol], for which the apparent permeability from apical to basolateral (Papp A→B) at 2 h in series [1] was determined as 13.8 ± 0.74 ×10⁻⁶ cm/s; in series [2], 35.5 ± 1 ×10⁻⁶ cm/s.

In the case of `CC(C)NCC(O)COc1cccc2ccccc12` (centres unmarked) [propranolol], the Papp A→B at 2 h in series [1] turned out to be 13.1 ± 1.25 ×10⁻⁶ cm/s; in series [2], 29.1 ± 0.97 ×10⁻⁶ cm/s.

With `CNC(=C[N+](=O)[O-])NCCSCc1ccc(CN(C)C)o1` [ranitidine], the apical-to-basolateral permeability (Papp A→B) at 2 h came to 11.6 ± 0.92 ×10⁻⁶ cm/s in series [1] and 1.16 ± 0.09 ×10⁻⁶ cm/s in series [2].

For “Insulin: acts in the intestinal epithelium via the insulin receptor; component of hIEC medium 1”, the “Differentiation into absorptive cells (VIL1 and ANPEP expression)” value in the series with hIECs was “specifically increased”.

B1: R-spondin 1: an agonist of Wnt signaling (protein, UniProt Q2MKA7 21-263, looked up)
R-spondin-1: SRGIKGKRQRRISAEGSQACAKGCELCSEVNGCLKCSPKLFILLERNDIRQVGVCLPSCPPGYFDARNPDMNKCIKCKIEHCEACFSHNFCTKCKEGLYLHKGRCYPACPEGSSAANGTMECSSPAQCEMSEWSPWGPCSKKQQLCGFRRGSEERTRRVLHAPVGDHAACSDTKETRRCTVRRVPCPEGQKRRKGGQGRRENANRNLARKESKEAGAGSRRRKGQQQQQQQGTVGPLTSAGPA
B1: the “Expression of markers of major intestinal cell types (ISCs, enterocytes, secretory lineage cells)” value with hIECs is “induced”.

The values are drawn from article PMC11210309 (Science Advances, 2021).
